Source: ChEMBL document CHEMBL4130550, “Antiproliferative Dimeric Aporphinoid Alkaloids from the Roots of Thalictrum cultratum” (J Nat Prod, 2017)
Active and inactive are the calls of the source. The calls are words filed in the database; no cut-off is given here.

Experiments:
HL-60 [1] = assay: Cell cycle arrest in human HL60 cells assessed as accumulation at G1 phase at 0.3 uM after 24 hrs by propidium iodide staining based flow cytometric method (reference value: 43.32%); assay type: functional
HL-60 [2] = assay: Induction of apoptosis in human HL60 cells assessed as necrotic cells at 1.5 uM after 72 hrs by Annexin-V-FITC/propidium iodide staining based flow cytometric method (reference value: 0.47%); assay type: functional
HL-60 [3] = assay: Cell cycle arrest in human HL60 cells assessed as accumulation at G2 phase at 0.3 uM after 24 hrs by propidium iodide staining based flow cytometric method (reference value: 30.93%); assay type: functional
HL-60 [4] = assay: Induction of apoptosis in human HL60 cells assessed as live cells at 1.5 uM after 48 hrs by Annexin-V-FITC/propidium iodide staining based flow cytometric method (reference value: 94.19%); assay type: functional
HL-60 [5] = assay: Induction of apoptosis in human HL60 cells assessed as late apoptotic cells at 1.5 uM after 72 hrs by Annexin-V-FITC/propidium iodide staining based flow cytometric method (reference value: 2.53%); assay type: functional
HL-60 [6] = assay: Induction of apoptosis in human HL60 cells assessed as live cells at 1.5 uM after 24 hrs by Annexin-V-APC/7-AAD staining based flow cytometric method (reference value: 95.31%); assay type: functional
Outline: (§1)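 HL-60 are seeded overnight in six-well plates, then treated in triplicate with 0.06, 0.3 or 1.5 μM, or untreated, for 24 h. Cells are washed in PBS and taken up in annexin V binding buffer. Annexin V-APC is added for 15 min in the dark at 25 °C, and 7-AAD just before flow cytometry. Early apoptosis is annexin V-APC only; late apoptosis is annexin V-APC/7-AAD.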

HL-60 [7] = assay: Induction of apoptosis in human HL60 cells assessed as late apoptotic cells at 0.06 uM after 24 hrs by Annexin-V-APC/7-AAD staining based flow cytometric method (reference value: 1.99%); assay type: functional; outline: as §1
HL-60 [8] = assay: Induction of apoptosis in human HL60 cells assessed as live cells at 0.3 uM after 24 hrs by Annexin-V-APC/7-AAD staining based flow cytometric method (reference value: 95.31%); assay type: functional; outline: as §1
HL-60 [9] = assay: Induction of apoptosis in human HL60 cells assessed as early apoptotic cells at 1.5 uM after 24 hrs by Annexin-V-APC/7-AAD staining based flow cytometric method (reference value: 2.26%); assay type: functional; outline: as §1
HL-60 [10] = assay: Induction of mitochondrial membrane potential loss in human HL60 cells assessed as collapse of the mitochondrial membrane potential at 0.3 uM after 24 hrs by JC1 staining based flow cytometric method (reference value: 0.58%); assay type: functional
HL-60 [11] = assay: Induction of apoptosis in human HL60 cells at 1.5 uM by Annexin-V-FITC/propidium iodide staining based flow cytometric method; assay type: functional, cell-based; details: TDE = time-dependent effect
HL-60 [12] = assay: Cell cycle arrest in human HL60 cells assessed as accumulation at S phase at 0.06 uM after 24 hrs by propidium iodide staining based flow cytometric method (reference value: 25.75%); assay type: functional
HL-60 [13] = assay: Induction of apoptosis in human HL60 cells assessed as live cells at 1.5 uM after 24 hrs by Annexin-V-FITC/propidium iodide staining based flow cytometric method (reference value: 94.19%); assay type: functional
HL-60 [14] = assay: Induction of apoptosis in human HL60 cells assessed as early apoptotic cells at 1.5 uM after 72 hrs by Annexin-V-FITC/propidium iodide staining based flow cytometric method (reference value: 2.8%); assay type: functional
HL-60 [15] = assay: Induction of apoptosis in human HL60 cells assessed as early apoptotic cells at 1.5 uM after 24 hrs by Annexin-V-FITC/propidium iodide staining based flow cytometric method (reference value: 2.8%); assay type: functional
HL-60 [16] = assay: Induction of apoptosis in human HL60 cells assessed as necrotic cells at 1.5 uM after 24 hrs by Annexin-V-APC/7-AAD staining based flow cytometric method (reference value: 0.44%); assay type: functional; outline: as §1
PC-3 = assay: Antiproliferative activity against human PC3 cells by MTT assay; assay type: functional, cell-based
Outline: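 PC-3 (ATCC) in supplemented RPMI-1640 with 10% FBS at 37 °C, 5% CO2. Log-phase cells get graded concentrations in triplicate. MTT (5 mg/mL solution) is added for a further 4 h, then dissolved in DMSO and read at 490 nm. IC50 is from the average of three parallel experiments. Negative reference is 0.1% DMSO.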

HL-60 [17] = assay: Cell cycle arrest in human HL60 cells assessed as accumulation at G1 phase at 1.5 uM after 24 hrs by propidium iodide staining based flow cytometric method (reference value: 43.32%); assay type: functional
HL-60 [18] = assay: Induction of apoptosis in human HL60 cells assessed as necrotic cells at 0.3 uM after 24 hrs by Annexin-V-APC/7-AAD staining based flow cytometric method (reference value: 0.44%); assay type: functional; outline: as §1
HL-60 [19] = assay: Induction of apoptosis in human HL60 cells assessed as early apoptotic cells at 0.3 uM after 24 hrs by Annexin-V-APC/7-AAD staining based flow cytometric method (reference value: 2.26%); assay type: functional; outline: as §1
HL-60 [20] = assay: Induction of mitochondrial membrane potential loss in human HL60 cells assessed as collapse of the mitochondrial membrane potential at 1.5 uM after 24 hrs by JC1 staining based flow cytometric method (reference value: 0.58%); assay type: functional
HL-60 [21] = assay: Induction of apoptosis in human HL60 cells assessed as late apoptotic cells at 1.5 uM after 48 hrs by Annexin-V-FITC/propidium iodide staining based flow cytometric method (reference value: 2.53%); assay type: functional
HL-60 [22] = assay: Induction of apoptosis in human HL60 cells assessed as late apoptotic cells at 0.3 uM after 24 hrs by Annexin-V-APC/7-AAD staining based flow cytometric method (reference value: 1.99%); assay type: functional; outline: as §1
HL-60 [23] = assay: Cell cycle arrest in human HL60 cells assessed as accumulation at S phase at 0.3 uM after 24 hrs by propidium iodide staining based flow cytometric method (reference value: 25.75%); assay type: functional
HL-60 [24] = assay: Induction of morphological changes in human HL60 cells assessed as cell shrinkage at 0.06 to 1.5 uM after 24 hrs by Hoechst 33258 staining based fluorescence microscopic analysis; assay type: functional
HL-60 [25] = assay: Induction of apoptosis in human HL60 cells assessed as live cells at 1.5 uM after 72 hrs by Annexin-V-FITC/propidium iodide staining based flow cytometric method (reference value: 94.19%); assay type: functional
HL-60 [26] = assay: Antiproliferative activity against human HL60 cells after 72 hrs by tryphan blue staining based hematocytometric method; assay type: functional, cell-based; details: HL-60, 72 h
Outline: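 HL-60 (ATCC) in RPMI-1640 with 10% heat-inactivated FBS, 1 mM glutamine and penicillin/streptomycin, 37 °C, 5% CO2. Cells at 4.5 × 10^4 cells/mL are exposed to a concentration gradient (DMSO stock diluted in absolute EtOH) for 72 h. Trypan blue is added and total cells are counted on a hematocytometer. IC50 is the mean of three parallel experiments. Negative reference is 0.1% DMSO.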

HL-60 [27] = assay: Cell cycle arrest in human HL60 cells assessed as accumulation at G2 phase at 0.06 uM after 24 hrs by propidium iodide staining based flow cytometric method (reference value: 30.93%); assay type: functional
HL-60 [28] = assay: Induction of apoptosis in human HL60 cells assessed as early apoptotic cells at 1.5 uM after 48 hrs by Annexin-V-FITC/propidium iodide staining based flow cytometric method (reference value: 2.8%); assay type: functional

`COc1cc2c(c(Oc3ccc(C[C@H]4c5cc(OC)c6c(c5CCN4C)OCO6)cc3)c1OC)C[C@H]1c3c(c(OC)c(OC)c(OC)c3-2)CCN1C` showed an Activity (HL-60 [1]) of 36.01%, an Activity (HL-60 [2]) of 0.79% and an Activity (HL-60 [3]) of 21.47%. It also gave an Activity (HL-60 [4]) of 52.96%, an Activity (HL-60 [5]) of 31.66% and an Activity (HL-60 [6]) of 35.77%. The Activity (HL-60 [7]) was 8.18%, the Activity (HL-60 [8]) was 69.73% and the Activity (HL-60 [9]) was 9%. For the same molecule, the Activity (HL-60 [10]) was 33.5%, the Activity (HL-60 [11]) was “Tde” and the Activity (HL-60 [12]) was 31.66%. It also gave an Activity (HL-60 [13]) of 76.15%, an Activity (HL-60 [14]) of 31.46% and an Activity (HL-60 [15]) of 14.79%. For the same molecule, the Activity (HL-60 [16]) was 7.28%, the IC50 (PC-3) was 5.59 µM and the Activity (HL-60 [17]) was 33.02%. It also gave an Activity (HL-60 [18]) of 1.2%, an Activity (HL-60 [19]) of 22.76% and an Activity (HL-60 [20]) of 59.1%. The Activity (HL-60 [21]) was 17.69%, the Activity (HL-60 [22]) was 6.3% and the Activity (HL-60 [23]) was 42.51%. For the same molecule, the Activity (HL-60 [24]) was “Active”, the Activity (HL-60 [25]) was 36.09% and the IC50 (HL-60 [26]) was 1.08 µM. For the same molecule, the Activity (HL-60 [27]) was 24.33% and the Activity (HL-60 [28]) was 28.78%.
